Measured values published in ChEMBL document CHEMBL1148722, “Discovery and optimization of p38 inhibitors via computer-assisted drug design” (J Med Chem, 2007).

Columns and labels:
Blood = experiment: Inhibition of LPS-induced TNFalpha production in human whole blood; format: functional, tissue-based
How it was run: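 Fresh heparinized human whole blood was preincubated 30 min at 37 °C with serially diluted compound in type AB serum. It was then stimulated with E. coli LPS 0111:B4 (50 ng/mL final) for 5 h at 37 °C. Plasma TNFα was measured by ELISA, DELFIA or electrochemiluminescence against an on-plate standard curve. EC50 came from cross-plate duplicate 11-point curves fitted to a 4-parameter logistic, as the geometric mean over ≥3 donors.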

[1] = Bioavailability in Sprague-Dawley rat at 10 mg/kg, po; format: ADME, organism-based; conditions: in vivo
How it was run: (§1)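 Male Sprague-Dawley rats, fasted overnight with food returned about 4 h post-dose, three per group. One group got 1 mg/kg as a ~15 s i.v. push via femoral vein catheter at 1 mL/kg. The other got 10 mg/kg by oral gavage at 10 mL/kg. Plasma was analysed by noncompartmental pharmacokinetic methods.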

[2] = Cmax in Sprague-Dawley rat at 10 mg/kg, po; format: ADME, organism-based; set-up: dose 10 mg/kg, route oral; conditions: in vivo; how it was run: as §1
Mus musculus [3] = experiment: Inhibition of LPS-induced TNFalpha production in BALB/c mouse at 10 mg/kg, po; format: functional
How it was run: (§2)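 Female Balb/c mice (~20 g) were gavaged with compound in cremophor about 30 min before i.v. LPS (E. coli 0111:B4, 1.0 µg/mouse) plus D-gal (50 mg/kg) in pyrogen-free saline. After 1 h, blood was taken by cardiac puncture under anaesthesia. Serum TNFα was measured by ELISA in duplicate, and compound level by HPLC.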

[4] = Clearance in Sprague-Dawley rat at 1 mg/kg, iv; format: ADME, organism-based; set-up: dose 1 mg/kg, route intravenous; conditions: in vivo; how it was run: as §1
Mus musculus [5] = experiment: Inhibition of LPS-induced TNFalpha production in BALB/c mouse at 3 mg/kg, po; format: functional; how it was run: as §2
[6] = target: Mitogen-activated protein kinase 9 (Homo sapiens, UniProt P45984); experiment: Inhibition of JNK2
[7] = target: Tyrosine-protein kinase Lyn (Homo sapiens, UniProt P07948); experiment: Inhibition of Lyn
Sequence of Tyrosine-protein kinase Lyn (P07948 whole entry): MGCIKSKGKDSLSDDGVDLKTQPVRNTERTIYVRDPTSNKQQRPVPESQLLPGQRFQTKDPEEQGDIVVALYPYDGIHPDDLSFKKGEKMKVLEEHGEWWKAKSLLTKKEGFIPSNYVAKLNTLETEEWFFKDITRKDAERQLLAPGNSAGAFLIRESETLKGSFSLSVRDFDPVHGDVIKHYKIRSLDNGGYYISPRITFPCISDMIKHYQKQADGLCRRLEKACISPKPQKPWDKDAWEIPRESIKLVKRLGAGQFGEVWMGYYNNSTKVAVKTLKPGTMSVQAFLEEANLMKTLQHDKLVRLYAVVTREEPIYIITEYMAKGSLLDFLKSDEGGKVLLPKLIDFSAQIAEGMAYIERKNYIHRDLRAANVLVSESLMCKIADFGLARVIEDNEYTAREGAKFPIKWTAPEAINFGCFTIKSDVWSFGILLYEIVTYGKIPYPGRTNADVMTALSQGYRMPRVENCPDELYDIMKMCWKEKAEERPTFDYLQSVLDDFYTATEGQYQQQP

Sequence of Mitogen-activated protein kinase 9 (P45984 whole entry): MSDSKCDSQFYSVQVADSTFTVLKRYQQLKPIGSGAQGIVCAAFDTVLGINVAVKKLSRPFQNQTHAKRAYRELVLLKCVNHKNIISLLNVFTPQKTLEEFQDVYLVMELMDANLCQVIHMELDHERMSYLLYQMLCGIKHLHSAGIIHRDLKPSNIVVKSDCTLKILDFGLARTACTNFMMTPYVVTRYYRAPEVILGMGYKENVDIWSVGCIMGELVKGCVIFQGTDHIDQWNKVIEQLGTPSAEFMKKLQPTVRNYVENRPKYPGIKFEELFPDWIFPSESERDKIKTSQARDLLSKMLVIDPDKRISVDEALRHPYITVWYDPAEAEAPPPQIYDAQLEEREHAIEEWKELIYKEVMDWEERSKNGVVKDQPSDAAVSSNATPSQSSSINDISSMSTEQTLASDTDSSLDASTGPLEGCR

For `COc1c(NC(=O)c2cc3ccccc3s2)cc(C(C)(C)C)cc1NS(C)(=O)=O`, which IC50 (Blood) is on record?
The IC50 was greater than 10000 nM.

Which IC50 (Blood) does the source give for `COc1c(NC(=O)c2cc3ccccc3[nH]2)cc(C(C)(C)C)cc1NS(C)(=O)=O` here?
The IC50 was greater than 10000 nM.

Which IC50 (Blood) does the source give for `COc1c(NC(=O)c2cc3c(NC(=O)c4cccnc4)cccc3s2)cc(C(C)(C)C)cc1NS(C)(=O)=O` here?
The IC50 was greater than 10000 nM.

With `COc1c(NC(=O)c2cc3cccc(NC(=O)c4cccnc4)c3s2)cc(C(C)(C)C)cc1NS(C)(=O)=O` as the compound, how does the bioavailability [1] read?
The bioavailability was 57%.

And the Cmax [2]?
The Cmax was 5200 ng/mL.

And the inhibition in vivo at 10 mg/kg (Mus musculus [3])?
The inhibition in vivo at 10 mg/kg was 60%.

And the clearance [4]?
Its clearance is 19 mL/min/kg.

And the IC50 (Blood)?
Its IC50 is 1100 nM.

With `COc1c(NC(=O)c2cc3cccc(NC(=O)c4cccnc4)c3n2C)cc(C(C)(C)C)cc1NS(C)(=O)=O` as the compound, how does the bioavailability [1] read?
The bioavailability was 90%.

What about the Cmax [2] of the same compound?
Its Cmax is 9000 ng/mL.

And the inhibition in vivo at 10 mg/kg (Mus musculus [3])?
Its inhibition in vivo at 10 mg/kg is 60%.

And the clearance [4]?
Its clearance is 3 mL/min/kg.

What about the IC50 (Blood) of the same compound?
Its IC50 is 3600 nM.

Which IC50 (Blood) does the source give for `CNc1ccc(C(=O)Nc2cccc3cc(C(=O)Nc4cc(C(C)(C)C)cc(NS(C)(=O)=O)c4OC)sc23)cn1` here?
Its IC50 is 1100 nM.

For `CNc1ccc(C(=O)Nc2cccc3cc(C(=O)Nc4cc(C(C)(C)C)cc(NS(C)(=O)=O)c4OC)n(C)c23)cn1`, which IC50 (Blood) is on record?
Its IC50 is 500 nM.

With `COc1c(NC(=O)c2cc3cccc(NC(=O)c4ccc(NCCN(C)C)nc4)c3s2)cc(C(C)(C)C)cc1NS(C)(=O)=O` as the compound, how does the IC50 (Blood) read?
The IC50 was 650 nM.

Which IC50 (Blood) does the source give for `COc1c(NC(=O)c2cc3cccc(NC(=O)c4ccc(NCCN5CCOCC5)nc4)c3n2C)cc(C(C)(C)C)cc1NS(C)(=O)=O` here?
The IC50 was 250 nM.

Which inhibition in vivo at 3 mg/kg (Mus musculus [5]) does the source give for `COc1c(NC(=O)c2cc3cccc(NC(=O)c4ccc(NC5CC5)nc4)c3s2)cc(C(C)(C)C)cc1NS(C)(=O)=O` here?
Its inhibition in vivo at 3 mg/kg is 80%.

And the bioavailability [1]?
Its bioavailability is 51%.

And the Cmax [2]?
Its Cmax is 2400 ng/mL.

What about the inhibition in vivo at 10 mg/kg (Mus musculus [3]) of the same compound?
Its inhibition in vivo at 10 mg/kg is 98%.

And the IC50 [6]?
Its IC50 is 16 nM.

And the IC50 [7]?
Its IC50 is 230 nM.

What about the clearance [4] of the same compound?
The clearance was 4 mL/min/kg.

And the IC50 (Blood)?
The IC50 was 180 nM.

Which IC50 (Blood) does the source give for `COc1c(NC(=O)c2cc3cccc(NC(=O)c4ccc(NCC5CC5)nc4)c3s2)cc(C(C)(C)C)cc1NS(C)(=O)=O` here?
Its IC50 is 670 nM.

For `COc1c(NC(=O)Nc2ccc(OCCN3CCOCC3)c3ccccc23)cc(C(C)(C)C)cc1NS(C)(=O)=O`, which IC50 (Blood) is on record?
Its IC50 is 1060 nM.

With `COc1c(NC(=O)Nc2cccc3ccccc23)cc(C(C)(C)C)cc1NS(C)(=O)=O` as the compound, how does the IC50 (Blood) read?
The IC50 was greater than 10000 nM.

With `COc1c(NC(=O)c2cc3cccc(NC(=O)c4ccc(N(C)C)nc4)c3s2)cc(C(C)(C)C)cc1NS(C)(=O)=O` as the compound, how does the IC50 (Blood) read?
The IC50 was 2200 nM.

Which IC50 (Blood) does the source give for `COc1c(NC(=O)c2cc3ccccc3n2C)cc(C(C)(C)C)cc1NS(C)(=O)=O` here?
Its IC50 is greater than 10000 nM.

For `COc1c(NC(=O)c2cc3cccc(NC(=O)c4ccc(N)nc4)c3s2)cc(C(C)(C)C)cc1NS(C)(=O)=O`, which IC50 (Blood) is on record?
Its IC50 is 430 nM.

With `COc1c(NC(=O)c2cc3ccccc3o2)cc(C(C)(C)C)cc1NS(C)(=O)=O` as the compound, how does the IC50 (Blood) read?
The IC50 was greater than 10000 nM.

Which IC50 (Blood) does the source give for `COc1c(NC(=O)c2cc3cccc(NC(=O)c4ccc(NCCN(C)C)nc4)c3n2C)cc(C(C)(C)C)cc1NS(C)(=O)=O` here?
Its IC50 is 700 nM.

For `COc1c(NC(=O)c2cc3cccc(NC(=O)c4ccc(NC5CC5)nc4)c3n2C)cc(C(C)(C)C)cc1NS(C)(=O)=O`, which inhibition in vivo at 3 mg/kg (Mus musculus [5]) is on record?
The inhibition in vivo at 3 mg/kg was 60%.

And the bioavailability [1]?
The bioavailability was 51%.

And the Cmax [2]?
Its Cmax is 14000 ng/mL.

And the inhibition in vivo at 10 mg/kg (Mus musculus [3])?
The inhibition in vivo at 10 mg/kg was 75%.

And the clearance [4]?
Its clearance is 5 mL/min/kg.

What about the IC50 (Blood) of the same compound?
Its IC50 is 140 nM.

For `COc1c(NC(=O)c2cc3cccc(NC(=O)c4ccc(NCC5CC5)nc4)c3n2C)cc(C(C)(C)C)cc1NS(C)(=O)=O`, which IC50 (Blood) is on record?
Its IC50 is 150 nM.

With `COCCNc1ccc(C(=O)Nc2cccc3cc(C(=O)Nc4cc(C(C)(C)C)cc(NS(C)(=O)=O)c4OC)sc23)cn1` as the compound, how does the IC50 (Blood) read?
Its IC50 is 130 nM.

For `COCCNc1ccc(C(=O)Nc2cccc3cc(C(=O)Nc4cc(C(C)(C)C)cc(NS(C)(=O)=O)c4OC)n(C)c23)cn1`, which IC50 (Blood) is on record?
Its IC50 is 160 nM.

Which IC50 (Blood) does the source give for `COc1c(NC(=O)c2cc3cccc(NC(=O)c4ccc(NCCN5CCOCC5)nc4)c3s2)cc(C(C)(C)C)cc1NS(C)(=O)=O` here?
The IC50 was 550 nM.

With `Cc1ccc(-n2nc(C(C)(C)C)cc2NC(=O)Nc2ccc(OCCN3CCOCC3)c3ccccc23)cc1` [DORAMAPIMOD] as the compound, how does the bioavailability [1] read?
The bioavailability was 76%.

What about the Cmax [2] of the same compound?
The Cmax was 10900 ng/mL.

And the inhibition in vivo at 10 mg/kg (Mus musculus [3])?
The inhibition in vivo at 10 mg/kg was 60%.

And the clearance [4]?
Its clearance is 1.7 mL/min/kg.
